Test results taken from ChEMBL document CHEMBL3112459, “Synthesis and assay of retro-α4β1 integrin-targeting motifs” (Eur J Med Chem, 2014).
Numbered stars: 1 amine (or outer) side, 2 acyl side, 3 side chain; on linkers, the order of the positions; unused ones are H or OH. Square brackets hold non-standard residues; d marks the D form. Peptide text beside a SMILES is read from it. * marks the point of attachment. X1 = O=C(Cc1ccc(N[*:1])cc1)[*:2]; NH(2-Me-phenyl) = Cc1ccccc1N*; CO = O=C([*:1])[*:2]

Experiments:
Integrin alpha-4/beta-1 [1] = molecular target: T1, Integrin alpha-4/beta-1 (Homo sapiens, UniProt P05556+P13612); test: Inhibition of human alpha4beta1 integrin expressed in human Jurkat cells assessed as inhibition of cell adhesion to VCAM-1; assay type: cell-based
In short: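 Jurkat cells (5 × 10⁵ per well) adhered to wells coated overnight at 4 °C with human recombinant VCAM-1. Wells were blocked with 1% BSA/HBSS for 30 min at 37 °C. Data are mean ± S.E.M.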

Integrin alpha-4/beta-1 [2] = molecular target: T1, Integrin alpha-4/beta-1; test: Displacement of [125I]-FN from human alpha4beta1 integrin expressed in human Jurkat cells by scintillation proximity assay; assay type: cell-based
In short: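 Jurkat cells stably expressing human α4 integrin were the integrin source. The α4 integrin–anti-α4 antibody complex was captured on anti-rabbit IgG-coated scintillant microspheres. Soluble ¹²⁵I-human FN (~440 kDa) was the radioligand, incubated overnight, with counts read as cpm. IC50 values came from competition curves and were converted to Ki by Cheng–Prusoff. Data are mean ± S.E.M.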

SK-MEL-24 = test: Cytotoxicity against human SK-MEL-24 cells by trypan blue exclusion assay; assay type: cell-based
[3] = (§1) Drug degradation in 100% mouse serum after 120 mins; assay type: ADME, cell-free; conditions: read-out: Drug degradation
In short: (§2)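 Peptides were dissolved in Tris buffer pH 7.4, and aliquots of a 10 mM stock were added to mouse serum (10 µL into 190 µL). Incubation was at 37 °C for 120 min. Withdrawn aliquots were quenched with glacial acetonitrile to precipitate proteins and analysed by RP-HPLC and ESI-MS. Runs were in triplicate and repeated three times.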

Jurkat = test: Cytotoxicity against human Jurkat cells by trypan blue exclusion assay; assay type: cell-based
Integrin alpha-V/beta-3 = Integrin alpha-V/beta-3 (Homo sapiens, UniProt P05106+P06756); test: Inhibition of human alphavbeta3 integrin expressed in human SK-MEL-24 cells assessed as inhibition of cell adhesion to vitronectin; assay type: cell-based
Serum = test: as §1; assay type: ADME, cell-free; conditions: 2 h; in short: as §2

T1 sequence (P05556 whole entry): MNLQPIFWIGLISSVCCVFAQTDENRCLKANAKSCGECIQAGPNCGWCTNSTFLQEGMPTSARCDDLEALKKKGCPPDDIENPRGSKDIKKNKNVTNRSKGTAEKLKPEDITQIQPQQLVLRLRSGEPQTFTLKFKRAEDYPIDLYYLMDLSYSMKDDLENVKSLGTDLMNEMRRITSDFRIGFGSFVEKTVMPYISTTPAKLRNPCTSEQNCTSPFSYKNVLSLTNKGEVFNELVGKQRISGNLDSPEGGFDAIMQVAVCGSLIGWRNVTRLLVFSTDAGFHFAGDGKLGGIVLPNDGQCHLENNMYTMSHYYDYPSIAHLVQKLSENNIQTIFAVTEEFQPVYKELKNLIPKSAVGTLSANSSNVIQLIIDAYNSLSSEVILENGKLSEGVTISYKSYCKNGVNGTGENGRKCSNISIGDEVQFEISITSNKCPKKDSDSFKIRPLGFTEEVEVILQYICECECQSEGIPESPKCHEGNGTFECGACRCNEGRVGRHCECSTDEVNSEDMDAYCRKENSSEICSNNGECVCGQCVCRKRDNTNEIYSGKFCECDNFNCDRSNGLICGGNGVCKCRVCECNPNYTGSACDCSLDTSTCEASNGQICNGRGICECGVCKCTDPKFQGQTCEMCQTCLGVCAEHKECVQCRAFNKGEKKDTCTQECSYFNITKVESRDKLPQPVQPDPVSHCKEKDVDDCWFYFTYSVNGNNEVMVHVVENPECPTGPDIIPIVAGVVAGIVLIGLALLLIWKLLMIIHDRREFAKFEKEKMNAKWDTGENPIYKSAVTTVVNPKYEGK
T1 sequence (P13612 whole entry): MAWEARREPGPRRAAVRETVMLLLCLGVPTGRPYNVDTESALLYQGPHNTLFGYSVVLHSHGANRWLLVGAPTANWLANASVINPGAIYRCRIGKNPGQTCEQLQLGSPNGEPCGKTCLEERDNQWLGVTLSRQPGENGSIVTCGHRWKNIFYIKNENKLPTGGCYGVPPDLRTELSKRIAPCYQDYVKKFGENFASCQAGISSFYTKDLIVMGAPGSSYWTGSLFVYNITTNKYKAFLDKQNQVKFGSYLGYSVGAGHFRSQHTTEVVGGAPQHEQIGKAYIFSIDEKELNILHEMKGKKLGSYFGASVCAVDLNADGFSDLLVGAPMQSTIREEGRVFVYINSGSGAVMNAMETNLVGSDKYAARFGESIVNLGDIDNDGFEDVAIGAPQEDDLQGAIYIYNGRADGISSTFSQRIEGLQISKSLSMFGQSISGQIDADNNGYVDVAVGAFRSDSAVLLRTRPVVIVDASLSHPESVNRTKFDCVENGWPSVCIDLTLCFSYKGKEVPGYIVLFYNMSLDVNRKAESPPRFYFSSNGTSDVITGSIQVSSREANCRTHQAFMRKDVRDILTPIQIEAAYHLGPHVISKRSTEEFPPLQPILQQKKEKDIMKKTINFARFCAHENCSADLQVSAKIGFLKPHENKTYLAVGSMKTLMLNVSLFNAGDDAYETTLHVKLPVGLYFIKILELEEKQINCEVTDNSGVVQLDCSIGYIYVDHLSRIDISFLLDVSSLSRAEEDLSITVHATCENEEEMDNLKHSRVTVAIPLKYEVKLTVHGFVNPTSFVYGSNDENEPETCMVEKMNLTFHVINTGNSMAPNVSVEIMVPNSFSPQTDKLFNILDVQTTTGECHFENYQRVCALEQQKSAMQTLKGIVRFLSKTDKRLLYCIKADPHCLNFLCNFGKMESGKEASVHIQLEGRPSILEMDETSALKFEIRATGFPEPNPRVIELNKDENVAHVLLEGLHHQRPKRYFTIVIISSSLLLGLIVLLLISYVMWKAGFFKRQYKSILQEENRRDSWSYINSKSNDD
Chain of Integrin alpha-V/beta-3 (P05106 27-788 limits assumed): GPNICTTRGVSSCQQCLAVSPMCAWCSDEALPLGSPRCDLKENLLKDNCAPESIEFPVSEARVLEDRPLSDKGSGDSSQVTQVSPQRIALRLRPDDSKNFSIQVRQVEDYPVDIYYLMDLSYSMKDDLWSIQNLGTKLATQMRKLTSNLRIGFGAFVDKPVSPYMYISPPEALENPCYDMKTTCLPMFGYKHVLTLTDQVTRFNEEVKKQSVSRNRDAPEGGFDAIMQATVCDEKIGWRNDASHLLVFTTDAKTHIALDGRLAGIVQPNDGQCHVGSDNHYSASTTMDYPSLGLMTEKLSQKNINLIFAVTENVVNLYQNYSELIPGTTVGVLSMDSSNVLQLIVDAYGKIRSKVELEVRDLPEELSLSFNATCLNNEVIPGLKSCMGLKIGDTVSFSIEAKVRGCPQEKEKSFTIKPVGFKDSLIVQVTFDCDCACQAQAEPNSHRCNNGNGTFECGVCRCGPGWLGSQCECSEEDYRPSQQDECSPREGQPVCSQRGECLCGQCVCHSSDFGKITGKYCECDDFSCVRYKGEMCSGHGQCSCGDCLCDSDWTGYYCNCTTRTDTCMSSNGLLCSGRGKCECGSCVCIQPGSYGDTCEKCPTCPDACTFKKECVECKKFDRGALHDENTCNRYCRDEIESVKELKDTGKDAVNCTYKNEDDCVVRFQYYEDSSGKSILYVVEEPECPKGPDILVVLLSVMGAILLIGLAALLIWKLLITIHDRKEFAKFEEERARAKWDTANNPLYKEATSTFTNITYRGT
Chain of Integrin alpha-V/beta-3 (P06756 31-889 limits assumed): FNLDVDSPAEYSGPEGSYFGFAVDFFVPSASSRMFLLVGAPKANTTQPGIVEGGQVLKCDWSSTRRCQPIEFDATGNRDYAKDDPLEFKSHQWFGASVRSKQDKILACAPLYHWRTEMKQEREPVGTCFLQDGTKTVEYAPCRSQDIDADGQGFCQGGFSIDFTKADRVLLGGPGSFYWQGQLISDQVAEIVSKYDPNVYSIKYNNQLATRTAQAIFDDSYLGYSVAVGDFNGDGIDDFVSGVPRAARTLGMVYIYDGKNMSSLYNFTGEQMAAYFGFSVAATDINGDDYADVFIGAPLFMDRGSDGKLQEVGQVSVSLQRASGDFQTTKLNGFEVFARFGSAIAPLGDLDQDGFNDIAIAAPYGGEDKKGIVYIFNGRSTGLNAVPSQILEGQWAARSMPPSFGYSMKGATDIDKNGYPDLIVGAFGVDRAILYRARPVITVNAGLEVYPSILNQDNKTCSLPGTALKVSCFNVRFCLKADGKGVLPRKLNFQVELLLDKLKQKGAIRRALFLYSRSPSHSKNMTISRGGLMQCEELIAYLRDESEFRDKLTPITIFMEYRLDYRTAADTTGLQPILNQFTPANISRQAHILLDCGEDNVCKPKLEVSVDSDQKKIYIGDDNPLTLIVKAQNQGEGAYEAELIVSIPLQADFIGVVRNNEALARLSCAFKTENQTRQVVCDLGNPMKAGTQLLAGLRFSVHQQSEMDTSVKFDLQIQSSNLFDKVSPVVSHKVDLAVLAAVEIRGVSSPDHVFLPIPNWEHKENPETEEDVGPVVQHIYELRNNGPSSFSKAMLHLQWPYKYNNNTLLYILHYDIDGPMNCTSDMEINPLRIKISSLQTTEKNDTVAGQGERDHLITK
Chain of Integrin alpha-V/beta-3 (P06756 891-1048 limits assumed): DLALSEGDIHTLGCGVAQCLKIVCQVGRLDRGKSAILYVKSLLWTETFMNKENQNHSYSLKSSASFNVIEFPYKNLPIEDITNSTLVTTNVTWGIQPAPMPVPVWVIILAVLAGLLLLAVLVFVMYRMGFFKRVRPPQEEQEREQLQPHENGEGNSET

Row | IC50 (Integrin alpha-4/beta-1 [1]) [nM] | IC50 (Integrin alpha-4/beta-1 [2]) [nM] | Ki (Integrin alpha-4/beta-1 [2]) [nM] | metabolised at 2 h [3] [%] | IC50 (Integrin alpha-V/beta-3) [µM] | inhibition (Integrin alpha-4/beta-1 [1]) | inhibition (Integrin alpha-4/beta-1 [2]) | Stability (Serum) | SMILES | Activity (SK-MEL-24) | Activity (Jurkat)
1 | > 100000 | > 100000 | > 100000 | – | – | – | – | – | Cc1ccccc1NC(=O)Nc1ccc(CC(=O)N2CC[C@H](C(=O)N[C@@H](CC(=O)O)C(=O)OCc3ccccc3)C2)cc1 | – | –
2 | > 100000 | > 100000 | > 100000 | – | – | – | – | – | Cc1ccccc1NC(=O)Nc1ccc(CNC(=O)[C@H]2CCN(C(=O)C[C@H](NC(=O)c3c(Cl)cccc3Cl)C(=O)O)C2)cc1 | – | –
3 | 80 | 100 | 60 | 10 | > 100 | Dose-dependent effect | Dose-dependent effect | – | Cc1ccccc1NC(=O)Nc1ccc(CNC(=O)[C@H]2CCN(C(=O)[C@H](CC(=O)O)NC(=O)Cc3ccccc3)C2)cc1 | Non-toxic | Non-toxic
4 | > 100000 | 3900 | 2400 | – | – | – | Dose-dependent effect | – | Cc1ccccc1NC(=O)Nc1ccc(CNC(=O)[C@H]2CCN(C(=O)[C@H](CC(=O)O)NC(=O)c3c(Cl)cccc3Cl)C2)cc1 | – | –
5 | 93 | 290 | 180 | < 5 | > 100 | Dose-dependent effect | Dose-dependent effect | – | Cc1ccccc1NC(=O)Nc1ccc(CNC(=O)[C@H]2CCN(C(=O)C[C@H](NC(=O)Cc3ccccc3)C(=O)O)C2)cc1 | Non-toxic | Non-toxic
6 | – | – | – | – | – | Dose-dependent effect | Dose-dependent effect | Unstable | Cc1ccccc1NC(=O)Nc1ccc(CC(=O)N[C@@H](CC(C)C)C(=O)N[C@@H](CC(=O)O)C(=O)N[C@H](C(=O)N2CCC[C@H]2C(=O)O)C(C)C)cc1 ({NH(2-Me-phenyl)-CO}-[X1]LDVP-OH) | – | –
